Values belong to the molecule of their own block, whether it stands above or below them. Starred links: 1 amine or outer side, 2 acyl side, 3 side chain; linkers in the order of their positions; H or OH if unused. Non-standard residues stand in square brackets, D forms with d. Residues, ends and D or L forms follow the SMILES beside them. X1 = NCCCC(CC(=O)[*:2])N[*:1]; Nlys = NCCCCNCC(=O)O
Experiments:
[1] = system: CD40 mRNA; experiment: […] CD40 expression in BCL1 cells treated with 1 uM peptide nucleic acid (PNA)conjugate; n=3; format: functional, cell-based; details: Mus musculus
How it was run: (§1)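 Mouse BCL1 cells in DMEM with 10% FBS, given conjugate at 1, 3 or 10 μM by free uptake (no transfection agent) for 3 days. Cells trypsinised and stained 1 h with FITC anti-CD40 (HM40-3) or isotype control, then surface CD40 read by flow cytometry. Results are % untreated control, mean ± SD, n = 3.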

[2] = system: CD40 mRNA; experiment: […] CD40 expression in BCL1 cells treated with 10 uM peptide nucleic acid (PNA)conjugate; n=3; format: functional, cell-based; details: Mus musculus; how it was run: as §1
[3] = system: BCL1; experiment: Inhibitory concentration against BCL1 cell proliferation in WST-1 assay; format: functional, Mus musculus
How it was run: (§2)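 BCL1 cells, 2000 per well, grown in DMEM with 10% FBS at 37 °C and 5% CO2. Exposed to conjugate for 3 days, then viable cells read by WST-1 absorbance at 450 nm. Value is the concentration at which absorbance fell below 50% of untreated control; triplicates.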

[4] = Average tissue concentration of conjugate at a dose of 3 mg/Kg in BALB/c mice large intestine when given i.v. measured after 24 h; n=3; format: ADME, tissue-based; details: mouse, in vivo, iv
[5] = Average tissue concentration of conjugate at a dose of 3 mg/Kg in BALB/c mice MLN when given i.v. measured after 24 h; n=3; format: ADME; details: mouse, in vivo, iv
[6] = Average tissue concentration of conjugate at a dose of 3 mg/Kg in BALB/c mice injection site when given s.c. measured after 24 h; n=3; format: ADME; details: mouse, in vivo, sc
[7] = Average tissue concentration of conjugate at a dose of 3 mg/Kg in BALB/c mice large intestine when given s.c. measured after 24 h; n=3; format: ADME, tissue-based; details: mouse, in vivo, sc
[8] = Average tissue concentration of conjugate at a dose of 3 mg/Kg in BALB/c mice skeletal muscle when given i.v. measured after 24 h; n=3; format: ADME, tissue-based; details: mouse, in vivo, iv
[9] = Average tissue concentration of conjugate at a dose of 3 mg/Kg in BALB/c mice skeletal muscle when given s.c. measured after 24 h; n=3; format: ADME, tissue-based; details: mouse, in vivo, sc
[10] = Average tissue concentration of conjugate at a dose of 3 mg/Kg in BALB/c mice small intestine when given i.v. measured after 24 h; n=3; format: ADME, tissue-based; details: mouse, in vivo, iv
[11] = Average tissue concentration of conjugate at a dose of 3 mg/Kg in BALB/c mice small intestine when given s.c. measured after 24 h; n=3; format: ADME, tissue-based; details: mouse, in vivo, sc
[12] = Average tissue concentration of conjugate at a dose of 3 mg/Kg in BALB/c mice MLN when given s.c. measured after 24 h; n=3; format: ADME; details: mouse, in vivo, sc
[13] = Average tissue concentration of conjugate at a dose of 3 mg/Kg in BALB/c mice skin when given i.v. measured after 24 h; n=3; format: ADME; details: mouse, in vivo, iv
[14] = Average tissue concentration of conjugate at a dose of 3 mg/Kg in BALB/c mice skin when given s.c. measured after 24 h; n=3; format: ADME; details: mouse, in vivo, sc
[15] = Average tissue concentration of conjugate at a dose of 3 mg/Kg in BALB/c mice heart when given i.v. measured after 24 h; n=3; format: ADME, tissue-based; details: mouse, in vivo, iv
[16] = Average tissue concentration of conjugate at a dose of 3 mg/Kg in BALB/c mice heart when given s.c. measured after 24 h; n=3; format: ADME, tissue-based; details: mouse, in vivo, sc
[17] = Average tissue concentration of conjugate at a dose of 3 mg/Kg in BALB/c mice liver when given i.v. measured after 24 h; n=3; format: ADME, tissue-based; details: mouse, in vivo, iv
[18] = Average tissue concentration of conjugate at a dose of 3 mg/Kg in BALB/c mice liver when given s.c. measured after 24 h; n=3; format: ADME, tissue-based; details: mouse, in vivo, sc
[19] = Average tissue concentration of conjugate at a dose of 3 mg/Kg in BALB/c mice lungs when given i.v. measured after 24 h; n=3; format: ADME; details: mouse, in vivo, iv
[20] = Average tissue concentration of conjugate at a dose of 3 mg/Kg in BALB/c mice lungs when given s.c. measured after 24 h; n=3; format: ADME; details: mouse, in vivo, sc
[21] = Average tissue concentration of conjugate at a dose of 3 mg/Kg in BALB/c mice kidney when given i.v. measured after 24 h; n=3; format: ADME; details: mouse, in vivo, iv
[22] = Average tissue concentration of conjugate at a dose of 3 mg/Kg in BALB/c mice kidney when given s.c. measured after 24 h; n=3; format: ADME; details: mouse, in vivo, sc
[23] = Average tissue concentration of conjugate at a dose of 3 mg/Kg in BALB/c mice spleen when given i.v. measured after 24 h; n=3; format: ADME, tissue-based; details: mouse, in vivo, iv
[24] = Average tissue concentration of conjugate at a dose of 3 mg/Kg in BALB/c mice spleen when given s.c. measured after 24 h; n=3; format: ADME, tissue-based; details: mouse, in vivo, sc
[25] = Average tissue concentration of conjugate at a dose of 3 mg/Kg in BALB/c mice testes when given i.v. measured after 24 h; n=3; format: ADME, tissue-based, Testis; details: mouse, in vivo, iv
[26] = Average tissue concentration of conjugate at a dose of 3 mg/Kg in BALB/c mice testes when given s.c. measured after 24 h; n=3; format: ADME, tissue-based, Testis; details: mouse, in vivo, sc
[27] = Average tissue concentration of conjugate at a dose of 3 mg/Kg in BALB/c mice pancreas when given i.v. measured after 24 h; n=3; format: ADME; details: mouse, in vivo, iv
[28] = Average tissue concentration of conjugate at a dose of 3 mg/Kg in BALB/c mice pancreas when given s.c. measured after 24 h; n=3; format: ADME; details: mouse, in vivo, sc
[29] = Half-life of the conjugate when treated with 25% murine serum for enzymatic stability; format: ADME; details: mouse
How it was run: (§3)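 Conjugates at 20 μM in 10% FBS RPMI 1640 medium or 25% mouse serum (Hepes-stabilised, diluted in PBS, pH 7.1–7.4), incubated at 37 °C. Sampled to 168 h (FBS) or 48 h (serum); proteins precipitated with 10% DCA, PNA 6mer internal standard added. Analysed by C3 RP-HPLC at 60 °C; t1/2 from normalised full-length peak area versus time.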

[30] = Half-life of the conjugate when treated with 10% foetal bovine serum for enzymatic stability; No degradation observed within the period of time indicated; format: ADME, Bos taurus; details: cattle; how it was run: as §3
[31] = system: CD40 mRNA; experiment: […] CD40 expression in BCL1 cells treated with 3 uM peptide nucleic acid (PNA)conjugate; n=3; format: functional, cell-based; details: Mus musculus; how it was run: as §1
[32] = system: BCL1; experiment: Inhibitory concentration against BCL1 cell proliferation in WST-1 assay; Range 10-20; format: functional, Mus musculus; how it was run: as §2
[33] = Half-life of the conjugate when treated with 10% foetal bovine serum for enzymatic stability; format: ADME, Bos taurus; details: cattle; how it was run: as §3
[34] = Half-life of the conjugate when treated with 25% murine serum for enzymatic stability; Range 2-3 h; format: ADME; details: mouse; how it was run: as §3
[35] = Half-life of the conjugate when treated with 25% murine serum for enzymatic stability; No data available; format: ADME; details: mouse; how it was run: as §3
[36] = system: BCL1; experiment: Inhibitory concentration against BCL1 cell proliferation in WST-1 assay; Range 5-10; format: functional, Mus musculus; how it was run: as §2
[37] = Half-life of the conjugate when treated with 25% murine serum for enzymatic stability; No degradation observed within the period of time indicated; format: ADME; details: mouse; how it was run: as §3

Biodistribution [4]: 2.07 ug equiv/g
Biodistribution [5]: 1.94 ug equiv/g
Biodistribution [6]: 20 ug equiv/g
Biodistribution [7]: 0.31 ug equiv/g
Biodistribution [8]: 0.29 ug equiv/g
Biodistribution [9]: 0.2 ug equiv/g
Biodistribution [10]: 1.31 ug equiv/g
Biodistribution [11]: 0.26 ug equiv/g
Biodistribution [12]: 0.76 ug equiv/g
Biodistribution [13]: 1.25 ug equiv/g
Biodistribution [14]: 0.75 ug equiv/g
Biodistribution [15]: 0.18 ug equiv/g
Biodistribution [16]: 0.07 ug equiv/g
Biodistribution [17]: 11.47 ug equiv/g
Biodistribution [18]: 5.44 ug equiv/g
Biodistribution [19]: 0.22 ug equiv/g
Biodistribution [20]: 0.1 ug equiv/g
Biodistribution [21]: 12.74 ug equiv/g
Biodistribution [22]: 11.55 ug equiv/g
Biodistribution [23]: 3.68 ug equiv/g
Biodistribution [24]: 1.51 ug equiv/g
Biodistribution [25]: 0.38 ug equiv/g
Biodistribution [26]: 0.23 ug equiv/g
Biodistribution [27]: 0.6 ug equiv/g
Biodistribution [28]: 0.2 ug equiv/g
half-life [29]: 6.7 h
half-life [30]: > 168 h
SMILES: NCCCC[C@@H](C=O)NC(=O)[C@H](CCCCN)NC(=O)[C@H](CCCCN)NC(=O)[C@H](CCCCN)NC(=O)[C@H](CCCCN)NC(=O)[C@H](CCCCN)NC(=O)[C@H](CCCCN)NC(=O)[C@H](CCCCN)NC(=O)[C@@H](N)CCCCN
UTC [1]: 88% [middle of 7 runs]
UTC [2]: 39% [middle of 7 runs]
IC50 for cell proliferation [3]: 20 µM

half-life [33]: 90 h
half-life [34]: 3 h
SMILES: NCCCC[C@@H](C=O)NC(=O)[C@H](CCCCN)NC(=O)[C@H](CCCCN)NC(=O)[C@H](CCCN=C(N)N)NC(=O)[C@H](CCCCN)NC(=O)[C@H](CCCCN)NC(=O)[C@H](CCCN=C(N)N)NC(=O)[C@H](CCCCN)NC(=O)[C@@H](N)CCCCN (H-KKRKKRKKK-aldehyde)
UTC [1]: 90%
UTC [31]: 76%
UTC [2]: 43%
IC50 [32]: 20 µM

half-life [33]: 20 h
half-life [34]: 3 h
SMILES: N=C(N)NCCC[C@H](NC(=O)[C@H](CCCNC(=N)N)NC(=O)[C@H](CCCNC(=N)N)NC(=O)[C@H](CCCNC(=N)N)NC(=O)[C@H](CCCNC(=N)N)NC(=O)[C@H](CCCNC(=N)N)NC(=O)[C@H](CCCNC(=N)N)NC(=O)[C@@H](N)CCCNC(=N)N)C(=O)N[C@H](C=O)CCCCN (H-RRRRRRRRK-aldehyde)
UTC [1]: 102%
UTC [31]: 81%
UTC [2]: 60%
IC50 for cell proliferation [3]: >20 µM

half-life [33]: > 168 h
T1/2 [35]: No data available
SMILES: NCCCC[C@H](NC(=O)CN(CCCCN)C(=O)[C@H](CCCCN)NC(=O)CN(CCCCN)C(=O)[C@H](CCCCN)NC(=O)CN(CCCCN)C(=O)[C@H](CCCCN)NC(=O)CN(CCCCN)C(=O)[C@@H](N)CCCCN)C(=O)O (H-K[Nlys]K[Nlys]K[Nlys]K[Nlys]K-OH)
UTC [1]: 111%
UTC [31]: 96%
UTC [2]: 70%
IC50 [32]: 20 µM

half-life [29]: > 48 h
half-life [33]: > 168 h
SMILES: NCCCC[C@@H](C=O)NC(=O)CC(CCCN)NC(=O)CC(CCCN)NC(=O)CC(CCCN)NC(=O)CC(CCCN)NC(=O)CC(CCCN)NC(=O)CC(CCCN)NC(=O)CC(CCCN)NC(=O)CC(N)CCCN (stereo partly specified)
UTC [1]: 94%
UTC [31]: 81%
UTC [2]: 66%
Cell viability [36]: 10 µM

half-life [33]: > 168 h
T1/2 [35]: No data available
SMILES: NCCCC[C@@H](C=O)NC(=O)[C@H](CCCCN)NC(=O)[C@H](CCCCN)NC(=O)CC(CCCN)NC(=O)[C@H](CCCCN)NC(=O)[C@H](CCCCN)NC(=O)CC(CCCN)NC(=O)[C@H](CCCCN)NC(=O)[C@@H](N)CCCCN (stereo partly specified) (H-KK[X1]KK[X1]KKK-aldehyde)
UTC [1]: 98%
UTC [31]: 82%
UTC [2]: 61%
Cell viability [36]: 10 µM

half-life [33]: > 168 h
half-life [37]: > 48 h
SMILES: NCCCC[C@@H](C=O)NC(=O)[C@@H](CCCCN)NC(=O)[C@@H](CCCCN)NC(=O)[C@@H](CCCCN)NC(=O)[C@@H](CCCCN)NC(=O)[C@@H](CCCCN)NC(=O)[C@@H](CCCCN)NC(=O)[C@@H](CCCCN)NC(=O)[C@H](N)CCCCN
UTC [1]: 97%
UTC [31]: 81%
UTC [2]: 54%
IC50 [32]: 20 µM
